Active and inactive are the calls of the source. Where a SMILES comes first, the peptide text is derived from it. [ ]: non-standard residue; d: D form. The star is where a group is joined. Dmt = Cc1cc(O)cc(C)c1C[C@H](N)C(=O)O; Tic = O=C(O)[C@@H]1Cc2ccccc2CN1; NHBn = c1ccc(CN*)cc1; NHPh = c1ccc(N*)cc1
Key:
[1] = organism: Rattus norvegicus; experiment: Selectivity ratio of Ki for mu opioid receptor in Sprague-Dawley rat brain to Ki for delta opioid receptor in Sprague-Dawley rat brain
[2] = target: Mu-type opioid receptor (Rattus norvegicus, UniProt P33535); experiment: Displacement of [3H]DAMGO from mu opioid receptor in Sprague-Dawley rat brain P2 synaptosomal membrane
Method in brief: (§1)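 Competition binding to Sprague-Dawley rat brain P2 synaptosomal membranes, preincubated to strip endogenous opioids and stored at −80 °C in buffered 20% glycerol. Incubated at equilibrium for 2.5 h at 23 °C. Separated on polyethylenimine-soaked (0.1%) glass-fibre filters washed three times in ice-cold buffered BSA. Duplicates at five to eight doses, 3–5 independent membrane preparations; Ki by Cheng–Prusoff, mean ± SE.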

[3] = target: Delta-type opioid receptor (Mus musculus, UniProt P32300); experiment: Antagonist activity at delta opioid receptor in mouse vas deferens assessed as effect on deltorphin 2-induced response; assay type: functional, tissue-based; details: read-out: pA2 (converted)
Method in brief: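 Single mouse vas deferens suspended in an organ bath in balanced physiological salt buffer, pH 7.5. Agonism measured as inhibition of electrically evoked contraction, with IC50 taken from dose-response curves; DPDPE was the internal standard. Antagonism tested against deltorphin II and given as pA2 (Schild plot / Kosterlitz and Watt method). Values are mean ± SE of separate tissue assays.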

[4] = target: Delta-type opioid receptor (Rattus norvegicus, UniProt P33533); experiment: Displacement of [3H]deltorphin2 from delta opioid receptor in Sprague-Dawley rat brain P2 synaptosomal membrane; method in brief: as §1
[5] = tested on: Mus musculus; experiment: Antinociceptive activity in Swiss-Webster mouse at 10 ug, icv after 10 mins by hot plate test in presence of naloxone; assay type: functional, organism-based
Method in brief: (§2)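 Mice given sc naltrindole (3 mg/kg) or naloxone (10 mg/kg), then 20 min later 10 µg/mouse icv in 5 μL saline. Nociception measured by hot-plate (55 °C, latency to jump/lick/paw-shake, 30 s cut-off, every 10 min) or tail-flick.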

[6] = tested on: Mus musculus; experiment: Antinociceptive activity in Swiss-Webster mouse at 10 ug, icv by tail flick test in presence of naltrindole; assay type: functional, organism-based; method in brief: as §2
[7] = tested on: Mus musculus; experiment: Antinociceptive activity in Swiss-Webster mouse at 10 ug, icv after 10 mins by hot plate test in presence of naltrindole; assay type: functional, organism-based; method in brief: as §2
[8] = tested on: Brain; experiment: Stability in Swiss mouse brain after 2 hrs; assay type: ADME, tissue-based
[9] = tested on: Mus musculus; experiment: Toxicity in Swiss-Webster mouse assessed as induction of sedation at 10 ug, icv; assay type: organism-based; details: in vivo, icv_or_intrathecal
[10] = tested on: Plasma; experiment: Stability in Swiss mouse plasma after 4 hrs; assay type: ADME, cell-free
[11] = tested on: Mus musculus; experiment: Toxicity in icv dosed Swiss-Webster mouse assessed as induction of convulsion; assay type: organism-based; details: in vivo, icv_or_intrathecal
[12] = tested on: Mus musculus; experiment: Analgesic activity in icv dosed Swiss-Webster mouse by tail flick test; assay type: functional, organism-based
[13] = tested on: Mus musculus; experiment: Antinociceptive activity in Swiss-Webster mouse at 10 ug, icv by tail flick test in presence of naloxone; assay type: functional, organism-based; method in brief: as §2
[14] = tested on: Mus musculus; experiment: Analgesic activity in icv dosed Swiss-Webster mouse after 10 mins by hot plate test; assay type: functional, organism-based
Method in brief: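 Male Swiss-Webster mice (20–25 g) given 5 μL of peptide in saline icv at bregma; only mice with a correct needle tract were counted. For hot plate: 55 ± 0.1 °C, start 10 min post-dose, latency to jump, lick or shake hind paw, 30 s cut-off, repeated every 10 min.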

[15] = tested on: Mus musculus; experiment: Toxicity in Swiss-Webster mouse assessed as induction of agitated behavior at 10 ug, icv; assay type: organism-based; details: in vivo, icv_or_intrathecal

Chain of Delta-type opioid receptor (Rattus norvegicus, UniProt P33533) (P33533 whole entry): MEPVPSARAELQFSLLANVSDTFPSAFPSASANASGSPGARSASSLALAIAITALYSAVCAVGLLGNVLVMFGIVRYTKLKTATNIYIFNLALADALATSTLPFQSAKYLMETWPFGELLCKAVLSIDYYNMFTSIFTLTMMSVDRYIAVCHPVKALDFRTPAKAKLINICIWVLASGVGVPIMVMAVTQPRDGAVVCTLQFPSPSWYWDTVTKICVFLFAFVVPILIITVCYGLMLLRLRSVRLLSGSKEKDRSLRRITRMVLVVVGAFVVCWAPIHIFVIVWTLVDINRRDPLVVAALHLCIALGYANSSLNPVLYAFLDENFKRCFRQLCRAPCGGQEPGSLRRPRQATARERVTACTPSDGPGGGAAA
Chain of Delta-type opioid receptor (Mus musculus, UniProt P32300) (P32300 whole entry): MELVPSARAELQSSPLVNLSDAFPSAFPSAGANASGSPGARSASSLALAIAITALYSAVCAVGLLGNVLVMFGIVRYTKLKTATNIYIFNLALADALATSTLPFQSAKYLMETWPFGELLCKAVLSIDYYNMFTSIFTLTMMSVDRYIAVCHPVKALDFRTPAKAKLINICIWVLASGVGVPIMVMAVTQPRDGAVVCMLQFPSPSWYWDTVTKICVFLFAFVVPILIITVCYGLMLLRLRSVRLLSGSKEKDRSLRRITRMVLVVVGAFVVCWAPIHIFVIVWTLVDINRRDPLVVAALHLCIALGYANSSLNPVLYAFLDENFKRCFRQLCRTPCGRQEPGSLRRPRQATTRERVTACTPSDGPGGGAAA
Chain of Mu-type opioid receptor (P33535 whole entry): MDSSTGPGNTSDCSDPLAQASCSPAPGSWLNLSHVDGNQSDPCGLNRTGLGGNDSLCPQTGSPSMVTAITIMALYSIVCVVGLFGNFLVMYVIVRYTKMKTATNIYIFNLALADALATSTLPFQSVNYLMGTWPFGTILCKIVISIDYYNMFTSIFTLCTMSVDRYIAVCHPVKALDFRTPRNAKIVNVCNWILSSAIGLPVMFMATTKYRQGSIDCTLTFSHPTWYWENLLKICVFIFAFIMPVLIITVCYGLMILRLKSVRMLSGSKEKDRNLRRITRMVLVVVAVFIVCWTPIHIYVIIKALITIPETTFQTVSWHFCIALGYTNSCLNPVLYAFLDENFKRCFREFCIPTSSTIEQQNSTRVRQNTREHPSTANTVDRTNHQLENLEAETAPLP

Row | Compound | Ratio Ki [1] | Ki [2] [nM] | Kb [3] [nM] | Ki [4] [nM] | further results
1 | Cc1cc(O)cc(C)c1C[C@H](N)C(=O)N1Cc2ccccc2C[C@H]1C(=O)NCC(=O)NCc1ccccc1 (H-[Dmt]-[Tic]-Gly-NHBn) | 5 | – | – | – | –
2 | Cc1cc(O)cc(C)c1C[C@H](N)C(=O)N1Cc2ccccc2C[C@H]1C(=O)NCC(=O)N(C)c1ccccc1 | 12 | 1.75 | 1.58 | 0.143 | –
3 | Cc1cc(O)cc(C)c1C[C@H](N)C(=O)N1Cc2ccccc2C[C@H]1C(=O)NCC(=O)Nc1ccccc1 (H-[Dmt]-[Tic]-Gly-NHPh) | 4 | – | – | – | –
4 | Cc1cc(O)cc(C)c1C[C@H](N)C(=O)N1Cc2ccccc2C[C@H]1C(=O)N[C@@H](CC(=O)O)C(=O)N(C)c1ccccc1 | 1960 | 364 | 1.78 | 0.186 | –
5 | Cc1cc(O)cc(C)c1C[C@H](N)C(=O)N1Cc2ccccc2C[C@H]1C(=O)N[C@H](CC(=O)O)C(=O)N(C)c1ccccc1 | 536 | 45 | 8.71 | 0.084 | –
6 | Cc1cc(O)cc(C)c1C[C@H](N)C(=O)N1Cc2ccccc2C[C@H]1C(=O)N[C@@H](CC(=O)O)C(=O)NCc1ccccc1 (H-[Dmt]-[Tic]-Asp-NHBn) | – | 309 | 2.95 | 0.054 | –
7 | Cc1cc(O)cc(C)c1C[C@H](N)C(=O)N1Cc2ccccc2C[C@H]1C(=O)N[C@H](CC(=O)O)c1nc2ccccc2n1C | 169 | 11.8 | 0.224 | 0.07 | –
8 | Cc1cc(O)cc(C)c1C[C@H](N)C(=O)N1Cc2ccccc2C[C@H]1C(=O)N[C@@H](CC(=O)O)C(=O)Nc1ccccc1 | 300 | 10.8 | 0.398 | 0.036 | –
9 | Cc1cc(O)cc(C)c1C[C@H](N)C(=O)N1Cc2ccccc2C[C@H]1C(=O)N[C@H](CC(=O)O)C(=O)Nc1ccccc1 | 129 | 7.49 | 2.4 | 0.058 | –
10 | Cc1cc(O)cc(C)c1C[C@H](N)C(=O)N1Cc2ccccc2C[C@H]1C(=O)N[C@H](CC(=O)O)c1nc2ccccc2[nH]1 | 240 | 16.1 | – | 0.067 | –
11 | Cc1cc(O)cc(C)c1C[C@H](N)C(=O)N1Cc2ccccc2C[C@H]1C(=O)N[C@@H](CC(=O)O)c1nc2ccccc2n1C | 101 | 5.93 | 0.126 | 0.059 | Activity [5]: Active; Activity [6]: inactive; Activity [7]: Active; Stability [8]: Stable; Activity [9]: Toxic; Stability [10]: Stable; Activity [11]: Toxic; Activity [12]: Dose-dependent effect; Activity [13]: inactive; Activity [14]: Dose-dependent effect
12 | Cc1cc(O)cc(C)c1C[C@H](N)C(=O)N1Cc2ccccc2C[C@H]1C(=O)N[C@@H](CC(=O)O)c1nc2ccccc2[nH]1 | 122 | – | 0.126 | – | Activity [5]: Active; Activity [6]: inactive; Activity [15]: Toxic; Activity [7]: Active; Stability [8]: Stable; Stability [10]: Stable; Activity [11]: Toxic; Activity [12]: Dose-dependent effect; Activity [13]: inactive; Activity [14]: Dose-dependent effect

— ChEMBL document CHEMBL1156628, “Further studies on lead compounds containing the opioid pharmacophore Dmt-Tic” (J Med Chem, 2008)
